Experimental data from ChEMBL document CHEMBL5058577, “EUbOPEN Chemogenomics Library 2 (Multiplex)” (2022).

Test system: HEK-293T
Assay: Multiplex assay against HEK293T
Type: toxicity, cell-based
Details: human
Procedure, shortened: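 Compound was added to live cells that had been stained at seeding with Hoechst33342, BioTracker Green Microtubule Cytoskeleton Dye, MitoTracker Red and Annexin V Alexa Fluor 680, and imaging followed on a CQ1 microscope at 37°C and 5% CO2. CellPathfinder machine-learning gating divided cells into Hoechst high-intensity objects or normal cells, normal cells into healthy, pyknosed or fragmented nuclei, and pyknosed cells into mitotic or apoptotic. Tubulin, mitochondrial-mass and membrane-permeability phenotypes are per cents of healthy-nucleus cells.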

[1] = 12 h, 1 µM, compound concentration 1 uM, replicate 1
[2] = 12 h, 1 µM, compound concentration 1 uM, replicate 2
[3] = 12 h, 10 µM, compound concentration 10 uM, replicate 1
[4] = 12 h, 10 µM, compound concentration 10 uM, replicate 2
[5] = 24 h, 1 µM, compound concentration 1 uM, replicate 1
[6] = 24 h, 1 µM, compound concentration 1 uM, replicate 2
[7] = 24 h, 10 µM, compound concentration 10 uM, replicate 1
[8] = 24 h, 10 µM, compound concentration 10 uM, replicate 2
[9] = 48 h, 1 µM, compound concentration 1 uM, replicate 1
[10] = 48 h, 1 µM, compound concentration 1 uM, replicate 2
[11] = 48 h, 10 µM, compound concentration 10 uM, replicate 1
[12] = 48 h, 10 µM, compound concentration 10 uM, replicate 2

## COc1cc(OC2CCN(C(C)=O)CC2)ccc1C(=O)N1CCC(N2C(=O)OCc3ccccc32)CC1
[1]
  Population Apoptotic (%): 28%
  Population Fragmented Nuclei (%): 5%
  Population Healthy Nuclei (%): 83%
  Population Hoechst High Intensity Objects (%): 7%
  Population Membrane Permeable-Phenotype (%): 0%
  Population Mitochondria Different-Phenotype (%): 37%
  Population Mitotic Cells (%): 71%
  Population Normal (%): 92%
  Population Pyknosed Nuclei (%): 11%
  Population Tubulin-Different-Phenotype (%): 26%
  Total Cell Count: 477
[2]
  Population Apoptotic (%): 48%
  Population Healthy Nuclei (%): 76%
  Population Mitochondria Different-Phenotype (%): 59%
  Population Mitotic Cells (%): 51%
  Population Pyknosed Nuclei (%): 18%
  Population Tubulin-Different-Phenotype (%): 21%
  Total Cell Count: 381
[3]
  Population Apoptotic (%): 40%
  Population Fragmented Nuclei (%): 9%
  Population Healthy Nuclei (%): 77%
  Population Hoechst High Intensity Objects (%): 8%
  Population Membrane Permeable-Phenotype (%): 0%
  Population Mitochondria Different-Phenotype (%): 57%
  Population Mitotic Cells (%): 60%
  Population Normal (%): 91%
  Population Pyknosed Nuclei (%): 13%
  Population Tubulin-Different-Phenotype (%): 47%
  Total Cell Count: 436
[4]
  Population Apoptotic (%): 67%
  Population Fragmented Nuclei (%): 4%
  Population Healthy Nuclei (%): 80%
  Population Hoechst High Intensity Objects (%): 6%
  Population Mitochondria Different-Phenotype (%): 77%
  Population Mitotic Cells (%): 32%
  Population Normal (%): 93%
  Population Pyknosed Nuclei (%): 14%
  Population Tubulin-Different-Phenotype (%): 40%
  Total Cell Count: 316
[5]
  Population Apoptotic (%): 28%
  Population Fragmented Nuclei (%): 9%
  Population Healthy Nuclei (%): 78%
  Population Hoechst High Intensity Objects (%): 4%
  Population Membrane Permeable-Phenotype (%): 2%
  Population Mitochondria Different-Phenotype (%): 25%
  Population Mitotic Cells (%): 71%
  Population Normal (%): 95%
  Population Pyknosed Nuclei (%): 11%
  Population Tubulin-Different-Phenotype (%): 17%
  Total Cell Count: 598
[6]
  Population Apoptotic (%): 48%
  Population Fragmented Nuclei (%): 7%
  Population Healthy Nuclei (%): 80%
  Population Hoechst High Intensity Objects (%): 6%
  Population Membrane Permeable-Phenotype (%): 0%
  Population Mitochondria Different-Phenotype (%): 40%
  Population Mitotic Cells (%): 51%
  Population Normal (%): 93%
  Population Pyknosed Nuclei (%): 12%
  Population Tubulin-Different-Phenotype (%): 15%
  Total Cell Count: 491
[7]
  Population Apoptotic (%): 31%
  Population Fragmented Nuclei (%): 8%
  Population Healthy Nuclei (%): 78%
  Population Hoechst High Intensity Objects (%): 3%
  Population Membrane Permeable-Phenotype (%): 0%
  Population Mitochondria Different-Phenotype (%): 44%
  Population Mitotic Cells (%): 68%
  Population Normal (%): 96%
  Population Pyknosed Nuclei (%): 13%
  Population Tubulin-Different-Phenotype (%): 36%
  Total Cell Count: 523
[8]
  Population Apoptotic (%): 49%
  Population Fragmented Nuclei (%): 7%
  Population Hoechst High Intensity Objects (%): 4%
  Population Mitochondria Different-Phenotype (%): 58%
  Population Mitotic Cells (%): 50%
  Population Normal (%): 95%
  Population Pyknosed Nuclei (%): 14%
  Population Tubulin-Different-Phenotype (%): 29%
  Total Cell Count: 393
[9]
  Population Apoptotic (%): 20%
  Population Fragmented Nuclei (%): 13%
  Population Healthy Nuclei (%): 78%
  Population Hoechst High Intensity Objects (%): 3%
  Population Membrane Permeable-Phenotype (%): 1%
  Population Mitochondria Different-Phenotype (%): 19%
  Population Mitotic Cells (%): 79%
  Population Normal (%): 96%
  Population Pyknosed Nuclei (%): 8%
  Population Tubulin-Different-Phenotype (%): 13%
  Total Cell Count: 902
[10]
  Population Apoptotic (%): 33%
  Population Fragmented Nuclei (%): 11%
  Population Healthy Nuclei (%): 80%
  Population Hoechst High Intensity Objects (%): 2%
  Population Mitochondria Different-Phenotype (%): 23%
  Population Mitotic Cells (%): 66%
  Population Normal (%): 97%
  Population Pyknosed Nuclei (%): 7%
  Population Tubulin-Different-Phenotype (%): 12%
  Total Cell Count: 655
[11]
  Population Apoptotic (%): 36%
  Population Fragmented Nuclei (%): 13%
  Population Healthy Nuclei (%): 78%
  Population Hoechst High Intensity Objects (%): 4%
  Population Membrane Permeable-Phenotype (%): 0%
  Population Mitochondria Different-Phenotype (%): 30%
  Population Mitotic Cells (%): 63%
  Population Normal (%): 95%
  Population Pyknosed Nuclei (%): 8%
  Population Tubulin-Different-Phenotype (%): 21%
  Total Cell Count: 813
[12]
  Population Fragmented Nuclei (%): 12%
  Population Healthy Nuclei (%): 80%
  Population Hoechst High Intensity Objects (%): 3%
  Population Mitochondria Different-Phenotype (%): 39%
  Population Normal (%): 96%
  Population Pyknosed Nuclei (%): 7%
  Population Tubulin-Different-Phenotype (%): 16%
  Total Cell Count: 625
